Assay results as given in publication PMC6519384 (Andrology, 2018).

Key:
[1] = test system: blood esterases; test: Ex vivo addition of TU to blood in different blood collection tubes; format: in vitro ADME, human
How it was run: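 Venous blood from hypogonadal or healthy men is aliquoted (2 mL) into duplicate plain or inhibitor-containing tubes. TU in methanol (≤1% methanol) is added to 30–1000 ng/mL final, then held 30/60 min at 4 °C or RT before centrifugation. T is extracted with ethyl acetate:hexane (3:2) and measured by LC‑MS/MS (m/z 289.2/109.0, D2‑T internal standard). Results are % difference vs the average plain tube with no ester added.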

[2] = TU added to serum with increasing NaF, T measured; format: in vitro ADME, human; conditions: 500 ng/mL TU added to two serum samples or an aqueous solution
[3] = Single oral dose of 316 mg TU in hypogonadal men; format: in vivo, human; conditions: TU concentrations below 15 ng/mL; oral 316 mg TU
How it was run: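 Eight hypogonadal men received one 316 mg oral TU dose in a self‑emulsifying system just before a meal. Blood was drawn at −30 and 0 min, then hourly for 12 h, into plain and NaF‑EDTA tubes. T was measured by LC‑MS/MS after ethyl acetate:hexane (3:2) extraction. The % difference in T between tube types was plotted against the matching average TU, with regression.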

[4] = TU 300 ng/mL, K2EDTA (1.8 mg/mL) tube, 30 min 4 °C, Experiment 2
[5] = TU 300 ng/mL, K2EDTA (1.8 mg/mL) tube, 60 min 4 °C, Experiment 2
[6] = TU 300 ng/mL, K2EDTA (1.8 mg/mL) tube, 60 min RT, Experiment 2
[7] = TU 300 ng/mL, NaF (1.5 mg/mL) + Na2EDTA (3 mg/mL) tube, 60 min RT, Experiment 2
[8] = TU 300 ng/mL, NaF (5 mg/mL) + K2Oxalate (4 mg/mL) tube, 60 min RT, Experiment 2
[9] = TU 300 ng/mL, NaF (15 mg/mL) tube, 30 min 4 °C, Experiment 1
[10] = TU 300 ng/mL, NaF (15 mg/mL) tube, 30 min RT, Experiment 1
[11] = TU 300 ng/mL, P800 tube, 30 min 4 °C, Experiment 2
[12] = TU 300 ng/mL, P800 tube, 60 min 4 °C, Experiment 2
[13] = TU 300 ng/mL, P800 tube, 60 min RT, Experiment 2
[14] = TU 300 ng/mL, Plain tube, 30 min 4 °C, Experiment 1
[15] = TU 300 ng/mL, Plain tube, 30 min RT, Experiment 1
[16] = TU 300 ng/mL, P‐800 tube, 30 min 4 °C, Experiment 1
[17] = TU 300 ng/mL, P‐800 tube, 30 min RT, Experiment 1
[18] = TU 600 ng/mL, K2EDTA (1.8 mg/mL) tube, 30 min 4 °C, Experiment 2
[19] = TU 600 ng/mL, K2EDTA (1.8 mg/mL) tube, 60 min 4 °C, Experiment 2
[20] = TU 600 ng/mL, K2EDTA (1.8 mg/mL) tube, 60 min RT, Experiment 2
[21] = TU 600 ng/mL, NaF (1.5 mg/mL) + Na2EDTA (3 mg/mL) tube, 60 min RT, Experiment 2
[22] = TU 600 ng/mL, NaF (5 mg/mL) + K2Oxalate (4 mg/mL) tube, 60 min RT, Experiment 2
[23] = TU 600 ng/mL, NaF (15 mg/mL) tube, 30 min 4 °C, Experiment 1
[24] = TU 600 ng/mL, NaF (15 mg/mL) tube, 30 min RT, Experiment 1
[25] = TU 600 ng/mL, P800 tube, 30 min 4 °C, Experiment 2
[26] = TU 600 ng/mL, P800 tube, 60 min 4 °C, Experiment 2
[27] = TU 600 ng/mL, P800 tube, 60 min RT, Experiment 2
[28] = TU 600 ng/mL, Plain tube, 30 min 4 °C, Experiment 1
[29] = TU 600 ng/mL, Plain tube, 30 min 4 °C, Experiment 2
[30] = TU 600 ng/mL, Plain tube, 30 min RT, Experiment 1
[31] = TU 600 ng/mL, Plain tube, 60 min 4 °C, Experiment 2
[32] = TU 600 ng/mL, Plain tube, 60 min RT, Experiment 2
[33] = TU 600 ng/mL, P‐800 tube, 30 min 4 °C, Experiment 1
[34] = TU 600 ng/mL, P‐800 tube, 30 min RT, Experiment 1

CCCCCCCCCCC(=O)O[C@H]1CC[C@H]2[C@@H]3CCC4=CC(=O)CC[C@]4(C)[C@H]3CC[C@]12C [TU, testosterone undecanoate]
% difference vs. no TU added [1, 4]: +20.5%
Measured T [1, 4]: 534.5 ng/dL
% difference vs. no TU added [1, 5]: +14.7%
Measured T [1, 5]: 521.5 ng/dL
% difference vs. no TU added [1, 6]: +129.7%
Measured T [1, 6]: 1105.0 ng/dL
% difference vs. no TU added [1, 7]: +57.5%
Measured T [1, 7]: 705.0 ng/dL
% difference vs. no TU added [1, 8]: +79.5%
Measured T [1, 8]: 717.0 ng/dL
% difference vs. no TU added [1, 9]: −0.6%
Measured T [1, 9]: 269.5 ng/dL
% difference vs. no TU added [1, 10]: +16.4%
Measured T [1, 10]: 301.5 ng/dL
% difference vs. no TU added [1, 11]: +13.1%
Measured T [1, 11]: 492.5 ng/dL
% difference vs. no TU added [1, 12]: +3.3%
Measured T [1, 12]: 491.5 ng/dL
% difference vs. no TU added [1, 13]: +100.9%
Measured T [1, 13]: 860.0 ng/dL
% difference vs. no TU added [1, 14]: +17.9%
Measured T [1, 14]: 412.0 ng/dL
Measured T ([1]; TU 300 ng/mL, Plain tube, 30 min 4 °C, Experiment 2): 624.5 ng/dL
% difference vs. no TU added [1, 15]: +43.1%
Measured T [1, 15]: 505.0 ng/dL
Measured T ([1]; TU 300 ng/mL, Plain tube, 60 min 4 °C, Experiment 2): 741.5 ng/dL
Measured T ([1]; TU 300 ng/mL, Plain tube, 60 min RT, Experiment 2): 984.0 ng/dL
% difference vs. no TU added [1, 16]: +18.7%
Measured T [1, 16]: 384.0 ng/dL
% difference vs. no TU added [1, 17]: +41.7%
Measured T [1, 17]: 467.0 ng/dL
% difference vs. no TU added [1, 18]: +21.6%
Measured T [1, 18]: 539.5 ng/dL
% difference vs. no TU added [1, 19]: +47.3%
Measured T [1, 19]: 669.5 ng/dL
% difference vs. no TU added [1, 20]: +266.9%
Measured T [1, 20]: 1765.0 ng/dL
% difference vs. no TU added [1, 21]: +176.0%
Measured T [1, 21]: 1235.0 ng/dL
% difference vs. no TU added [1, 22]: +171.6%
Measured T [1, 22]: 1085.0 ng/dL
% difference vs. no TU added [1, 23]: +24.2%
Measured T [1, 23]: 336.5 ng/dL
% difference vs. no TU added [1, 24]: +39.0%
Measured T [1, 24]: 360.0 ng/dL
% difference vs. no TU added [1, 25]: +18.3%
Measured T [1, 25]: 515.0 ng/dL
% difference vs. no TU added [1, 26]: +22.3%
Measured T [1, 26]: 582.0 ng/dL
% difference vs. no TU added [1, 27]: +222.4%
Measured T [1, 27]: 1380.0 ng/dL
% difference vs. no TU added [1, 28]: +30.3%
Measured T [1, 28]: 455.5 ng/dL
% difference vs. no TU added [1, 29]: +23.7%
Measured T [1, 29]: 541.0 ng/dL
% difference vs. no TU added [1, 30]: +130.6%
Measured T [1, 30]: 814.0 ng/dL
% difference vs. no TU added [1, 31]: +88.8%
Measured T [1, 31]: 794.0 ng/dL
% difference vs. no TU added [1, 32]: +271.8%
Measured T [1, 32]: 1515.0 ng/dL
% difference vs. no TU added [1, 33]: +15.8%
Measured T [1, 33]: 374.5 ng/dL
% difference vs. no TU added [1, 34]: +95.1%
Measured T [1, 34]: 643.0 ng/dL
T measured ([1]; TU added 30 ng/mL, blood from four hypogonadal men, plain tubes, baseline serum T 26.0 ± 6.2 ng/dL): 48.9 ± 5.1 ng/dL
Increase in measured T from baseline ([1]; highest TU concentration (1000 ng/mL), blood from hypogonadal men, plain tubes): ≤ 22 fold
Reduction of overestimation of T by collecting blood into NaF tubes ([1]; increasing amounts of TU added to blood): 30–85%
Overestimation of measured T levels ([1]; increasing amounts of TU added to plain tubes, Table 3, Experiments 1 and 2): +24 to 272%
Measured T levels after incubation with different amounts of NaF [2]: did not increase
Mean difference in T concentrations between plain and NaF‐EDTA tubes [3]: ~0%
